Screening results (PubChem BioAssay)
TRPN1 ag: activates the zebrafish TRPN1 channel; AID 1424; activation, % at 3 µM; 0.18% of 220,000 active; HEK293 zebrafish TRPN1-YFP, Fluo-8 calcium fluorescence; 100% = response to 87 µM carbachol;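 active = activation above its plate's cutoff, the mean activation of test wells on that plate plus 3 SD, cut at about 19% in these data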
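Material: zebrafish TRPN1-YFP in HEK293 cells; Doses: single test compound dose, 3 µM nominal, 0.3% DMSO; Timing: dye loading 1 h at 37 °C, then 30 min room temperature; Technique: intracellular calcium fluorescence with Fluo-8; Benchmarks: high carbachol 87 µM, low DMSO alone.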
TRPML3 agonist: agonists of human TRPML3 channel | Q8TDD5 | HEK293 TRPML3-YFP, Fluo-8 calcium fluorescence; 100% = the carbachol control signal | activation, % at 3 µM | 0.29% of 220,000 active | AID 1448;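 active = activation above its plate's cutoff, the mean activation of the plate's test wells plus 3 SD, cut at about 12% in these data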
Target sequence (Q8TDD5 whole entry, looked up): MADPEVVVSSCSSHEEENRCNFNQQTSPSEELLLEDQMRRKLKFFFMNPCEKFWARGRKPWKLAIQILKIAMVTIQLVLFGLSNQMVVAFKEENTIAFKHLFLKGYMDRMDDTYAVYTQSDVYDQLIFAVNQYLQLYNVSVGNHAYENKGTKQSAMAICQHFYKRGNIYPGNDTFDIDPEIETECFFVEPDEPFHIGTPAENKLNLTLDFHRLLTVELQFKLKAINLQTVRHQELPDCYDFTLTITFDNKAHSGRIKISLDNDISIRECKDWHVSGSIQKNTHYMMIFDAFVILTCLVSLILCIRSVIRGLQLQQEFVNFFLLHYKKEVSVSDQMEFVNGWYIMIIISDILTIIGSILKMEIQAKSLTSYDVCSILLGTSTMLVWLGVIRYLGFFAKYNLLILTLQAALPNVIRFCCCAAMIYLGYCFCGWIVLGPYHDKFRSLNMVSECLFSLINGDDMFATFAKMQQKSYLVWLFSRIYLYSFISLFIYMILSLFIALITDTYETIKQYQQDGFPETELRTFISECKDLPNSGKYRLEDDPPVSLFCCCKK
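Material: HEK293 cells stably carrying human TRPML3-YFP; compound dosing: single dose, 3 µM final nominal compound, 0.3% DMSO final; incubation: 1-h 37 °C dye load, 5-s basal, 120-s post-compound reads; technique: Fluo-8 intracellular calcium fluorescence, excitation 470-495 nm, emission 515-575 nm; read-out basis: percent activation from peak-to-basal fluorescence ratio, scaled between DMSO and carbachol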
IDE act: IDE (human) activation, cell-based. 0.073% of 340,000 active. activation, % at 5.96 µM. HEK cells, FAbeta-B cleavage, fluorescence polarization; 0% vehicle, 100% cell-free pure enzyme wells. AID 493087. P14735;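 active = activation above the mean of all tested compounds plus 3 SD, set per screening campaign, cut at about 17% in these data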
IDE inh: inhibitors of human insulin-degrading enzyme in cells; P14735; HEK cells, FAbetaB cleavage, fluorescence polarization; 0.41% of 320,000 active; inhibition, % at 5.59 µM;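 active = percent inhibition above the average of all tested compounds plus 3 SD, set per screening campaign, cut at about 16% in these data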;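 also: IDE supplied by intact live HEK cells; FP after avidin binding of uncleaved biotin substrate so inhibition keeps polarization high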
TRPN1 ag 2: counter-screen for TRPML3 agonists: agonists of zebrafish TRPN1 channel; shares compounds with TRPML3 agonist; HEK293 zebrafish TRPN1-YFP, Fluo-8 calcium fluorescence; scaled: carbachol wells 100%, DMSO wells 0%; activation, % at 3 µM; 10% of 310 active; AID 1525;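 active = mean activation over replicates above a set limit taken from the earlier TRPN1 channel primary screen, cut at about 19% in these data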
TRPML3 confirm: confirmation of human TRPML3 channel agonists; shares compounds with TRPML3 agonist; HEK293 TRPML3-YFP, Fluo-8 calcium fluorescence; 100% set by carbachol, 0% by DMSO; activation, % at 3 µM; 80% of 310 active; AID 1526;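 active = activation above a set limit derived from the earlier primary screen, cut at about 12% in these data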
IDE inh confirm: confirmation of human insulin-degrading enzyme inhibitors in cells | shares compounds with IDE inh | HEK cells, FAbetaB cleavage, fluorescence polarization | inhibition, % at 5.59 µM | 51% of 1,200 active;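 active = mean inhibition across triplicate wells above the cutoff set by the earlier primary insulin-degrading enzyme screen, cut at about 16% in these data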
HEK cytotox: HEK cell cytotoxicity, counter-screen for IDE inhibitors. AID 449730. HEK293 cytotoxicity, ATP luminescence. shares compounds with IDE inh. 28% of 1,200 active. inhibition, % at 5.59 µM; in the data active = inhibition above about 22%
Hits are given with their value; – = inactive; · = no result shown. Shown are actives, neighbours in structure and some others; about 0.63% of the full set was active somewhere.

SMILES	TRPN1 ag	TRPML3 agonist	IDE act	IDE inh	TRPN1 ag 2	TRPML3 confirm	others
C#CCOCCOCCOCCNc1nc(N2CCN(C(=O)CCCCCCCCCCNC(=O)Cn3cc(C[C@@H](C)O)nn3)CC2)nc(N2CCN(C(=O)CCCCCCCCCCNC(=O)[C@@H]([C@H](C)O)n3cc(C)nn3)CC2)n1	·	·	–	–	·	·
COc1cc(C(CC(=O)Nc2ccc(Cl)cn2)N2Cc3ccccc3C2=O)cc(OC)c1OC (configuration not stated)	·	·	–	–	·	·
CC1CCCC(C)N1C(=C(Cl)Cl)C(=C1SCCS1)[N+](=O)[O-] (configuration not stated)	–	13.7	–	–	–	55.1
CC(Oc1ccccc1)C(=O)Nc1ccc(C(N)=O)cc1 (configuration not stated)	–	–	–	–	·	·
CCC(c1nnc(SCC(=O)Nc2cc(S(C)(=O)=O)ccc2Cl)n1Cc1ccccc1)N(C)C (configuration not stated)	·	·	–	–	·	·
COc1ccc(OC)c(N(CC(=O)N2CCCCC2)S(=O)(=O)c2ccc(OC)c(OC)c2)c1	–	87.8	–	–	–	104.7
N#CC1=C(N)C2=C(N3CCCCC3)CCCC2C1(C#N)C#N (configuration not stated)	–	–	–	–	·	·
COc1cc(-c2cc(=O)c3c(O)cc(O)cc3o2)ccc1O	–	–	·	–	·	·
COc1ccc(N(CC(=O)N2CCCCC2)S(=O)(=O)c2ccccc2)c(OC)c1	–	70.6	–	–	–	120.9
Cc1c(-n2cc(C(=O)c3cc(F)ccc3O)cc(C#N)c2=O)c(=O)n(-c2ccccc2)n1C	–	–	–	–	·	·
O=C(NC1CCSc2ccccc21)c1ccc(C(F)(F)F)cc1 (configuration not stated)	·	·	–	–	·	·
COc1ccc(S(=O)(=O)NC2CCCCC2)c(C)c1C	–	13.6	–	–	–	14.8
C=CCNCC(O)COc1ccc(C(C)=O)cc1OC (configuration not stated)	–	–	–	–	·	·
COc1cc2oc3ccccc3c2cc1N(CC(=O)N1CCCCC1)S(=O)(=O)c1ccc(C)cc1	–	178.7	–	–	47.8	146.6
O=S(=O)(NCCNc1ncc(C(F)(F)F)cc1Cl)C(F)(F)F	–	14.0	–	–	21.1	–
COC(=O)/C=c1/s/c(=C(/C#N)C(=O)N2CCCCC2)n(-c2ccccc2)c1=O	–	–	–	–	·	·
COc1ccc(/C=C2\C(=O)NC(=S)N2C(=O)c2ccc(F)cc2)cc1	–	13.8	–	37.4	–	–	IDE inh confirm=58.6;HEK cytotox=–
COc1cc(C)ccc1S(=O)(=O)N1CCCCCC1	–	94.5	–	–	–	33.8
O=S(=O)(Nc1ccccc1N1CCCCC1)c1ccc(F)cc1F	–	15.8	–	–	–	–
CC(C(=O)N1c2ccccc2CC1C)N1CCN(S(=O)(=O)c2ccccc2F)CC1 (configuration not stated)	·	·	–	–	·	·
CCC(Oc1ccccc1)C(=O)N1CC(C)CC(C)C1 (configuration not stated)	–	–	–	–	·	·
S=C(NCCc1ccccc1)Nc1ccccc1Cl	–	–	–	–	·	·
Cc1c(Cl)cccc1NC(=S)NNS(=O)(=O)c1ccc([N+](=O)[O-])cc1	·	·	–	–	·	·
CC1CC(C)CN(C(=O)CSc2nnc(N)s2)C1 (configuration not stated)	·	·	–	–	·	·
Cc1cccc(C)c1-n1nnnc1S(=O)(=O)Cc1ccccc1Cl	–	25.6	–	–	–	14.1
SMILES	TRPN1 ag	TRPML3 agonist	IDE act	IDE inh	TRPN1 ag 2	TRPML3 confirm	others
CCOc1ccc(S(=O)(=O)N2CCCCC2)c(C)c1C	–	84.5	–	·	–	77.4
COc1ccc(S(=O)(=O)N2CCCCCC2)cc1N(C)S(=O)(=O)c1ccc(C)cc1	–	55.4	–	–	–	48.8
CN(CCOc1ccc(Cl)cc1)c1ccc(S(=O)(=O)N2CCCCC2)cn1	–	44.6	–	–	–	46.7
Cn1cc(/C=C2\SC(=S)N(NC(=O)c3cccc(Cl)c3)C2=O)c2ccccc21	–	–	–	·	·	·
CCOC(=O)C(C)(C)N(Cc1cccc(C)c1)S(=O)(=O)c1cccc([N+](=O)[O-])c1	–	12.3	–	–	–	36.1
COC(=O)c1ccc(/C=C(\C#N)c2nc3ccccc3s2)cc1	–	14.3	–	31.7	–	–	IDE inh confirm=–;HEK cytotox=–
Cc1[nH]c2ccccc2c1C(O)CN1CCC2(CC1)OCCO2 (configuration not stated)	–	–	–	–	·	·
O=C(CCCO)N/N=C/c1ccccc1[N+](=O)[O-]	–	–	–	–	·	·
